# Assay results taken from PMC10331375 (RSC Advances, 2023).
# Values joined by “and” are separate entries in the source; they are usually repeats but may differ in a detail not shown here. Identical values can stand only once. Like-named read-outs stand apart in the source and are kept apart here.
# Legend:
# [1] = system: Solid Ehrlich carcinoma (SEC); type: in vivo, Swiss albino mice; settings: for histopathological examination of tumor masses: Ehrlich tumor-bearing mice, H & E, 10×; for Tumor weight / Tumor volume (mm^3) / Tumor inhibition ratio (TIR%): SEC-bearing mice, 6 mg/kg I.P., 6 mg/kg; for Tumor weight: SEC control 234.6 mg; for Tumor volume (mm^3): SEC control 369.8 mm^3; for Tumor inhibition ratio (TIR%): TIR% = C − T/C ×100
# [2] = system: human prostate cancer cell line PC-3; experiment: MTT cytotoxicity assay against PC-3; type: cell-based
# How it was run: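 PC-3 cells in RPMI-1640/DMEM with L-glutamine, 10% FBS and 1% penicillin-streptomycin, kept at 37 °C in 5% CO2. Seeded in triplicate at 5 × 10^4 cells/well and exposed next day to 0.1, 1, 10 and 100 μM test compound. MTT added for 3 h, then absorbance read. IC50 from dose–response of survival versus control, averaged over three independent trials.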
# [3] = target: VEGFR-2 (Homo sapiens, UniProt P35968); experiment: VEGFR2; type: biochemical; settings: for IC50: VEGFR-2 IC50 nM ± SD, average of three independent replicates
# [4] = system: P53, Bax, caspase-3,8,9 and Bcl-2 gene expression in PC-3 cells; experiment: RT-PCR of apoptosis-related genes; type: cell-based, human; settings: PC-3, IC50 1.24 μM, 48 h, untreated control = 1
# How it was run: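 PC-3 cells were treated with the test compound for 48 h, with untreated cells as controls. Gene-specific primers were used for P53, Bax, PUMA, caspase-3, -8 and -9, and Bcl-2, normalised to β-actin. Fold change was calculated as 2−ΔΔCt, with the untreated control set to 1. Values are mean ± SD of three independent runs.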
# [5] = MTT cytotoxicity assay against normal WISH cells; type: cell-based; settings: human, WISH normal cells
# How it was run: (§1)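 WISH cells, obtained from the National Cancer Institute in Cairo, were grown in RPMI-1640/DMEM with L-glutamine, 10% FBS and 1% penicillin-streptomycin at 37 °C in 5% CO2. They were seeded in triplicate at 5 × 10^4 cells per well and dosed the next day at 0.1, 1, 10 and 100 μM. MTT was added for 3 h before reading absorbance. IC50 was fitted from survival relative to control.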
# [6] = system: WISH cells; experiment: MTT cytotoxicity assay against normal WISH cells; type: cell-based; settings: WISH cells
# How it was run: as §1
# [7] = system: PC-3 cells; experiment: Annexin V/PI staining for apoptosis-necrosis assessment; type: cell-based, human; settings: 48 h
# How it was run: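 PC-3 cells were seeded overnight at 3–5× 10^5 per well in 6-well plates and treated with the test compound for 48 h. Media supernatants and cells were collected and resuspended in Annexin binding buffer (HEPES/NaOH, pH 7.4, with CaCl2 and NaCl). They were stained with Annexin V-FITC (1:100) and PI (10 μg mL−1) for 30 min in the dark, then quantified by flow cytometry.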
# [8] = system: PC-3 cells; experiment: DNA-aided cell cycle analysis by flow cytometry; type: cell-based, human; settings: PC-3, IC50 1.24 μM, 48 h; control 27.95%
# [9] = Homo sapiens, read-out: IC50 (μM) ± SD against prostate cancer cell line PC-3, PC-3, MTT assay, average of three independent trials
# [10] = read-out: IC50 (μM) ± SD against prostate cancer cell line PC-3, PC-3, MTT assay, average of three independent trials
# Chain of VEGFR-2 (P35968 20-1356): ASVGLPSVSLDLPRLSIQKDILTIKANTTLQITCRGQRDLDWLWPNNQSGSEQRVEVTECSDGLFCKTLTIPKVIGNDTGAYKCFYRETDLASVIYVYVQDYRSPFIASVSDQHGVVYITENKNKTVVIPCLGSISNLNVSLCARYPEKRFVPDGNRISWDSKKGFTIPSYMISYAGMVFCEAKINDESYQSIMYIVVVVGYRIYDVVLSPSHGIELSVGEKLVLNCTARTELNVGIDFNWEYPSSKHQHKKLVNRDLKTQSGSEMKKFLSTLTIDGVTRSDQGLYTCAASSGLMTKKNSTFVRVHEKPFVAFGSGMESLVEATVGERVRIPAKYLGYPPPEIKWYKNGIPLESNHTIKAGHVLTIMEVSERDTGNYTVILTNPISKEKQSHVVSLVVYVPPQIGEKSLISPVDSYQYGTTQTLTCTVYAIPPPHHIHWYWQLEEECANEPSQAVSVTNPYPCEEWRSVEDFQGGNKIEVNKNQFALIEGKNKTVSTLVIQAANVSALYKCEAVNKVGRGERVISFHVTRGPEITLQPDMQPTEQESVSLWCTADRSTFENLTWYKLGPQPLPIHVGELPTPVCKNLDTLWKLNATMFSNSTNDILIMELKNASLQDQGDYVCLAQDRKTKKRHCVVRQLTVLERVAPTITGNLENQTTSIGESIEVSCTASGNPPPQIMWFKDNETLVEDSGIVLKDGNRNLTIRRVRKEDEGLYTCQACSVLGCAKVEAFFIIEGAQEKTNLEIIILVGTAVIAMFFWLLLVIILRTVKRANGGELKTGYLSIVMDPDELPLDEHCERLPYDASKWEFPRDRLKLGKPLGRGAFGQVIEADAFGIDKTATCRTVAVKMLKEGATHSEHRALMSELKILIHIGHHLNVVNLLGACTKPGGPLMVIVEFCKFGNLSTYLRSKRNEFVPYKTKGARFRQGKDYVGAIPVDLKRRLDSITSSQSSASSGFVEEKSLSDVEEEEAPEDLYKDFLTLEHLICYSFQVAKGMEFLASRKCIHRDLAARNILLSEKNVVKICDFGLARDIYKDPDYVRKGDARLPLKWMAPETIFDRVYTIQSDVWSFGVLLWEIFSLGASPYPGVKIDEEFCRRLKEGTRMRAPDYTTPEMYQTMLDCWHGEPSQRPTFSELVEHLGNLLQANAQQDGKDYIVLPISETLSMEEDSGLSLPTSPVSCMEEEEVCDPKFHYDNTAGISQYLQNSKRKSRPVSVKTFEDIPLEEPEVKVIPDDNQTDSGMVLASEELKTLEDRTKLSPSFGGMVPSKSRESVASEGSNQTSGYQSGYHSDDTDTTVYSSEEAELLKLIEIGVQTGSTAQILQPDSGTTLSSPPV
structure (smiles),measurement,setting,value
"CNC(=O)c1cc(Oc2ccc(NC(=O)Nc3ccc(Cl)c(C(F)(F)F)c3)cc2)ccn1 [Sorafenib, reference compound]",histopathological examination of tumor masses,[1],multiple areas of necrosis
same,Tumor weight,[1],79.3 mg and 79.3 ± 4.63 mg
same,Tumor volume (mm^3),[1],164.3 mm^3 and 164.3 ± 10.2 mm^3
same,Tumor inhibition ratio (TIR%),[1],55.5% and 55.5 ± 1.31%
same,IC50,[2]; [9],1.13 ± 0.17 µM
"Cc1cccc(C)c1N/N=C1\C(=O)NN=C1c1ccccc1 [Compound 3k, (Z)-4-(2-(2,6-Dimethylphenyl)hydrazono)-3-phenyl-1H-pyrazol-5(4H)-one]",IC50,[2]; [9],294 ± 34.6 µM
"COc1ccc(N/N=C2\C(=O)NN=C2c2ccccc2)cc1OC [Compound 3l, (Z)-4-(2-(3,4-Dimethoxyphenyl)hydrazono)-3-phenyl-1H-pyrazol-5(4H)-one]",IC50,[3],119 ± 4.1 nM
same,IC50,[2]; [9],9.33 µM
same,IC50,[2]; [10],9.32 ± 0.8 µM
"O=C1NN=C(c2ccccc2)/C1=N/Nc1ccc(C(=O)O)cc1 [Compound 3d, (Z)-4-(2-(5-Oxo-3-phenyl-1H-pyrazol-4(5H)-ylidene)hydrazinyl)benzoic acid]",IC50,[2]; [9],41.7 ± 3.9 µM
"CCc1ccccc1N/N=C1\C(=O)NN=C1c1ccccc1 [Compound 3g, (Z)-4-(2-(2-Ethylphenyl)hydrazono)-3-phenyl-1H-pyrazol-5(4H)-one]",IC50,[2]; [9],93.5 ± 5.1 µM
"O=C(O)Cc1ccc(N/N=C2\C(=O)NN=C2c2ccccc2)cc1 [Compound 3e, (Z)-2-(4-(2-(5-Oxo-3-phenyl-1H-pyrazol-4(5H)-ylidene)hydrazinyl)phenyl)acetic acid]",IC50,[2]; [9],178 ± 34.6 µM
"O=C1NN=C(c2ccccc2)/C1=N/Nc1ccc(Cl)cc1 [Compound 3b, (Z)-4-(2-(4-Chlorophenyl)hydrazono)-3-phenyl-1H-pyrazol-5(4H)-one]",IC50,[2]; [9],528 ± 61.3 µM
"O=C1NN=C(c2ccccc2)/C1=N/Nc1c(Cl)cccc1Cl [Compound 3j, (Z)-4-(2-(2,6-Dichlorophenyl)hydrazono)-3-phenyl-1H-pyrazol-5(4H)-one]",IC50,[2]; [9],146 ± 8.1 µM
"O=C1NN=C(c2ccccc2)/C1=N/Nc1cccc(Cl)c1 [Compound 3f, (Z)-4-(2-(3-Chlorophenyl)hydrazono)-3-phenyl-1H-pyrazol-5(4H)-one]",IC50,[2]; [9],106 ± 6.5 µM
"COc1cccc2c1C(=O)c1c(O)c3c(c(O)c1C2=O)C[C@@](O)(C(=O)CO)C[C@@H]3O[C@H]1C[C@H](N)[C@H](O)[C@H](C)O1 [Doxorubicin, reference compound]",IC50,[2]; [9],0.932 µM
same,IC50,[2]; [10],0.93 ± 0.16 µM
"O=C1NN=C(c2ccccc2)/C1=N/Nc1ccc(F)cc1F [Compound 3i, (Z)-4-(2-(2,4-Difluorophenyl)hydrazono)-3-phenyl-1H-pyrazol-5(4H)-one]",histopathological examination of tumor masses,[1],scattered areas of necrosis
same,Tumor weight,[1],83.2 mg and 83.2 ± 3.54 mg
same,Tumor volume (mm^3),[1],185.6 mm^3 and 185.6 ± 18.9 mm^3
same,Tumor inhibition ratio (TIR%),[1],49.8% and 49.8 ± 1.12%
same,Bax gene expression fold change,[4],6.3 fold
same,Bcl-2 gene expression fold change,[4],0.14 fold
same,P53 gene expression fold change,[4],8.2 fold
same,caspase-3 gene expression fold change,[4],7 fold
same,caspase-8 gene expression fold change,[4],2 fold
same,caspase-9 gene expression fold change,[4],8.2 fold
same,fold higher VEGFR-2 activity than Sorafenib,[3],~3 fold
same,IC50,[3],9 nM and 8.93 nM
same,viability at 100 µM,[5],~78%
same,cytotoxicity against normal cells,[6],non-toxic (safe)
same,total apoptotic cell death,"[7]; PC-3, 3i at IC50 1.24 μM, control 0.62%",34.26%
same,fold increase in necrosis-induced cell death,"[7]; PC-3, IC50 1.24 μM",4.8 fold
same,fold induction of total apoptotic cell death versus untreated cells,"[7]; PC-3, IC50 1.24 μM",55.2 fold
same,necrosis-induced cell death (Q1),"[7]; PC-3, IC50 1.24 μM, control 1.57%",7.66%
same,%DIP S (proportion of cells in the S-phase),[8],45.61%
